Test results from ChEMBL document CHEMBL1122695, “C1-Methylated 5-hydroxy-2-(dipropylamino)tetralins: central dopamine-receptor stimulating activity” (1984).
Calls of active or inactive are those of the source. The rule behind the calls is not given here.

Key:
[1] = organism: Rattus norvegicus; test: Half maximal decrease of dopa accumulation in limbic portion of reserpinized rats; I =Inactive; type: functional, organism-based; settings: Limbic system
In short: (§1)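 Reserpinized rats; Dopa accumulation measured after the decarboxylase inhibitor NSD 1015 (100 mg/kg), Dopa determined spectrophotometrically. Compounds in saline, given subcutaneously at four to six dose levels. A dose-response curve was built per compound and brain area (limbic, striatal). ED50 is the dose giving half-maximal decrease of Dopa, estimated graphically. SEM was below 15% of the mean at each point.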

[2] = organism: Rattus norvegicus; test: Half maximal decrease of dopa accumulation in striatal brain portion of reserpinized rats; I =Inactive; type: functional, organism-based; in short: as §1
[3] = organism: Rattus norvegicus; test: Reduction in accumulated dopa is indicated with Motor activity value; type: functional
In short: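 Rats given reserpine (10 mg/kg ip) 6 h and α-methyl-p-tyrosine methyl ester (250 mg/kg ip) 1 h before testing. Compounds were then given sc in the neck, n = 4, at 1 or 10 mg/kg in saline; controls received saline. Photocell motility meters, one rat per cage, recorded activity for 60 min immediately after dosing, with gross behavior observed.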

[4] = organism: Rattus norvegicus; test: Half maximal decrease of dopa accumulation in limbic portion of reserpinized rats; type: functional; settings: Limbic system; in short: as §1
[5] = organism: Rattus norvegicus; test: Half maximal decrease of dopa accumulation in striatal brain portion of reserpinized rats; type: functional; in short: as §1

Compound | ED50 [1] | ED50 [2] | Motor activity [3] | ED50 [4] [µmol/kg] | ED50 [5] [µmol/kg]
CCCN(CCC)[C@H]1CCc2c(O)cccc2C1(C)C | inactive | inactive | inactive | – | –
Br.CCCN(CCC)[C@H]1CCc2c(O)cccc2[C@@H]1C | – | – | 406 Counts hr-1 | 0.66 | 0.725
Br.CCCN(CCC)[C@H]1CCc2c(O)cccc2[C@H]1C | – | – | 52 Counts hr-1 | 0.67 | 0.8
